Here are results for four compounds from PMC6785730 (The Journal of General Physiology, 2019).

A word on the Hill coefficient: it is a measure of the steepness of the concentration-response curve. Usually EC50 stands for the concentration that produces a half-maximal response. The Kd is a measure of binding affinity in units of concentration.

Experiment [1] concerns HCN2 C-terminus. To be noted: 10 and 25 µM HCN2 C-terminus, very high ligand levels; ref Ng et al., 2016; cited from earlier work.
In experiment [2] the test system is HCN2 channel. To be noted: cited from earlier work.
Experiment [3] addresses T1, R632A-HMT HCN2 C-linker/CNBD (Mus musculus, UniProt O88703, R632A).
T1 sequence (O88703 443-645 R632A): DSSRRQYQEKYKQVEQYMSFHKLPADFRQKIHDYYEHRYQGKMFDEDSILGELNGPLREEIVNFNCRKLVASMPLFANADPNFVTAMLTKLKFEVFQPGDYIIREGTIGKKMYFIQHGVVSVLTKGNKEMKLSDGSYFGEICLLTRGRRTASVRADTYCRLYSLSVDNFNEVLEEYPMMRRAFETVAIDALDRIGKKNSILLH
Nature of the experiment: ITC binding to R632A-HMT protein. To be noted: two trials.

For experiment [4], the target named is T2, D634A HCN2 C-terminus (Mus musculus, UniProt O88703, D634A).
T2 sequence (O88703 443-645 D634A): T1 sequence (O88703 443-645 R632A) with A190R, D192A
Nature of the experiment: ITC binding to D634A HCN2 C-terminus. To be noted: for Kd: two-site model, mean ± SEM. A digest of the protocol: (§1)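 HCN2 C-linker/CNBD point mutant (residues 443–645) expressed from an HMT-tagged pET28 vector in Rosetta DE3 pLacI cells, induced 4 h. […] Integrated heats fitted to a one- or two-site independent binding model; ≥3 replicates.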

Experiment [5] deals with T3, I636D HCN2 C-terminus (Mus musculus, UniProt O88703, I636D).
T3 sequence (O88703 443-645 I636D): T1 sequence (O88703 443-645 R632A) with A190R, I194D
Nature of the experiment: ITC binding to I636D HCN2 C-terminus.

The target of experiment [6] is T4, T592A HCN2 C-terminus (Mus musculus, UniProt O88703, T592A).
T4 sequence (O88703 443-645 T592A): T1 sequence (O88703 443-645 R632A) with T150A, A190R
Nature of the experiment: ITC binding to T592A HCN2 C-terminus. A digest of the protocol: as §1

For experiment [7], the target named is T5, R591A HCN2 C-terminus (Mus musculus, UniProt O88703, R591A).
T5 sequence (O88703 443-645 R591A): T1 sequence (O88703 443-645 R632A) with R149A, A190R
Nature of the experiment: ITC binding to R591A HCN2 C-terminus. In a few lines:
as §1

In experiment [8] the target is T6, K638A HCN2 C-terminus (Mus musculus, UniProt O88703, K638A).
T6 sequence (O88703 443-645 K638A): T1 sequence (O88703 443-645 R632A) with A190R, K196A
Nature of the experiment: ITC binding to K638A HCN2 C-terminus. A digest of the protocol: as §1

For experiment [9], the target named is T7, D631A HCN2 C-terminus (Mus musculus, UniProt O88703, D631A).
T7 sequence (O88703 443-645 D631A): T1 sequence (O88703 443-645 R632A) with D189A, A190R
In words: ITC binding to D631A HCN2 C-terminus. To be noted: for Kd: two-site model, mean ± SEM.

For experiment [10], the target named is T8, I636A HCN2 C-terminus (Mus musculus, UniProt O88703, I636A).
T8 sequence (O88703 443-645 I636A): T1 sequence (O88703 443-645 R632A) with A190R, I194A
Nature of the experiment: ITC binding to I636A HCN2 C-terminus.

The target of experiment [11] is T9, wild-type HCN2 C-terminus (Mus musculus, UniProt O88703).
T9 sequence (O88703 443-645): T1 sequence (O88703 443-645 R632A) with A190R
In words: ITC binding to wild-type HCN2 C-terminus. To be noted: for n: Wild type, mean ± SEM.

Experiment [12] deals with T10, L633A HCN2 C-terminus (Mus musculus, UniProt O88703, L633A).
T10 sequence (O88703 443-645 L633A): T1 sequence (O88703 443-645 R632A) with A190R, L191A
Nature of the experiment: ITC binding to L633A HCN2 C-terminus. In a few lines: as §1

For experiment [13], the target named is T11, I630A HCN2 C-terminus (Mus musculus, UniProt O88703, I630A).
T11 sequence (O88703 443-645 I630A): T1 sequence (O88703 443-645 R632A) with I188A, A190R
Nature of the experiment: ITC binding to I630A HCN2 C-terminus. To be noted: for Kd: two-site model, mean ± SEM. In a few lines: as §1

The target in experiment [14] is T12, R635A HCN2 C-terminus (Mus musculus, UniProt O88703, R635A).
T12 sequence (O88703 443-645 R635A): T1 sequence (O88703 443-645 R632A) with A190R, R193A
In words: ITC binding to R635A HCN2 C-terminus. To be noted: stoichiometry, single-site model, four trials, three from Ng et al., 2016.

Experiment [15] has as its target T9, wild-type HCN2 C-terminus. To be noted: previously found; ref Ng et al., 2016; cited from earlier work.
Setting [16] is: stoichiometry of high-affinity event.
The mark [17] stands for this setting: stoichiometry of low-affinity event.
Where [18] appears, read: slope of ΔH at 10°C and 25°C, data of Chow et al., 2012.
Setting [19] is: high-affinity event, two-site model, mean ± SEM.
Setting [20] is: low-affinity event, two-site model, mean ± SEM.
[21] abbreviates: read-out: Kd Site 1, model input from ITC.
Setting [22] is: read-out: Kd Site 2, model input from ITC.
Setting [23] is: read-out: Kd Site 3, model input from ITC.
The mark [24] stands for this setting: read-out: Kd Site 4, model input from ITC.
[25] abbreviates: single-site independent binding model, mean ± SEM, c value <1.
The mark [26] stands for this setting: stoichiometry, single-site model.
[27] abbreviates: single-site independent binding model, mean ± SEM.

Substitutions are numbered along the chain they refer to. Where two headings read alike, the source gives them in different places.

Regarding `Nc1ccn([C@@H]2O[C@@H]3COP(=O)(O)O[C@H]3[C@H]2O)c(=O)n1` [cCMP], the promotion of tetramerization result in experiment [1] is recorded as “not able to promote tetramerization”. In addition, the agonist type entry in experiment [2] was “partial agonist”.
Take `O=c1[nH]cnc2c1ncn2[C@@H]1O[C@@H]2COP(=O)(O)O[C@H]2[C@H]1O` [cIMP]: the promotion of tetramerization entry in [1] is “not able to promote tetramerization”. Also, the agonist type entry in experiment [2] is “partial agonist”.
On to cAMP, for which the “binding to R632A-HMT protein” value in experiment [3] was “not detected”. For the same compound, the n is recorded as 0.26 ± 0.03 in [4] (setting [16]); 0.81 ± 0.03 in experiment [4] (setting [17]); 0.56 ± 0.07 in [5] (setting [16]); 0.82 ± 0.02 in [5] (setting [17]); 0.23 ± 0.01 in [6] (setting [16]); 0.56 ± 0.06 in experiment [6] (setting [17]). For the same compound, the n in [7] (setting [16]) stood at 0.35 ± 0.02; in [7] (setting [17]) it was 0.70 ± 0.09; in experiment [8] (setting [16]), 0.38 ± 0.04; in experiment [8] (setting [17]), 0.50 ± 0.03; in experiment [9] (setting [16]), 0.21 ± 0.02; in [9] (setting [17]), 0.56 ± 0.04. Moreover, the n in experiment [10] (setting [16]) was 0.36 ± 0.01; in experiment [10] (setting [17]), 0.60 ± 0.03; in [11] (setting [16]), 0.33 ± 0.02; in experiment [11] (setting [17]) it was 0.66 ± 0.09; in experiment [12] (setting [16]), 0.41 ± 0.02; in [12] (setting [17]) it was 0.69 ± 0.05. Moreover, the n is recorded as 0.28± 0.03 in [13] (setting [16]) and 0.69 ± 0.07 in [13] (setting [17]). The “ΔCp, high-affinity binding” value in experiment [11] (setting [18]) is −159 cal/mol/°C. The “ΔCp, low-affinity binding” value in [11] (setting [18]) is −898 cal/mol/°C. Besides, the Hill coefficient in experiment [2] is approximately 1. For the same compound, in experiment [2] (read-out: EC50 determined by the Hill equation), the EC50 is approximately 0.1 µM.
With cGMP, the “binding to R632A-HMT protein” value in [3] is “not detected”. The dissociation constant Kd is 0.54 ± 0.1 µM in [4] (high-affinity event); 8.04 ± 1.32 µM in experiment [4] (low-affinity event); 0.21 ± 0.07 µM in experiment [5] (setting [19]); 1.76 ± 0.51 µM in experiment [5] (setting [20]); 0.21 µM in experiment [5] (setting [21]); 1.76 µM in experiment [5] (setting [22]). Further, the Kd in experiment [5] (setting [23]) turned out to be 1.76 µM; in [5] (setting [24]), 1.76 µM; in [6] (setting [25]), 184 ± 2.69 µM; in experiment [7] (setting [25]), 322 ± 26.7 µM; in [8] (setting [27]), 14.7 ± 2.04 µM; in experiment [9] (high-affinity event), 0.21 ± 0.06 µM. The Kd in [9] (low-affinity event) was 4.78 ± 0.88 µM; in experiment [10] (setting [19]), 0.24 ± 0.02 µM; in [10] (setting [20]), 3.23 ± 0.15 µM; in experiment [10] (setting [21]), 0.24 µM; in experiment [10] (setting [22]), 3.23 µM; in experiment [10] (setting [23]), 3.23 µM. Moreover, the Kd turned out to be 3.23 µM in [10] (setting [24]), 16.5 ± 3.2 µM in experiment [12] (setting [27]), 0.49 ± 0.11 µM in experiment [13] (high-affinity event) and 7.78 ± 0.31 µM in [13] (low-affinity event). Moreover, the n in [4] (setting [16]) is 0.23 ± 0.04; in experiment [4] (setting [17]) it was 0.87 ± 0.14; in [5] (setting [16]) it was 0.18 ± 0.04; in [5] (setting [17]) it was 0.56 ± 0.08; in [6] (setting [26]), 0.20 ± 0.03; in experiment [14] it was 0.67 ± 0.09. The n in experiment [7] (setting [26]) amounted to 2.15E-5 ± 9.20E-6; in experiment [8] (setting [26]) it was 0.47 ± 0.09; in experiment [9] (setting [16]) it was 0.20 ± 0.03; in [9] (setting [17]), 0.63 ± 0.09; in experiment [10] (setting [16]) it was 0.23 ± 0.01; in [10] (setting [17]), 0.44 ± 0.02. Moreover, the n in [11] (setting [16]) worked out at 0.21 ± 0.01; in experiment [11] (setting [17]), 0.27 ± 0.01; in experiment [12] (setting [26]), 0.74 ± 0.09; in experiment [13] (setting [16]) it was 0.24 ± 0.05; in experiment [13] (setting [17]), 0.44 ± 0.05. Besides, the “fold difference between low- and high-affinity binding” value in experiment [15] was 2.3 fold; in experiment [11] (found here), 3 fold. Besides, the “increase of the high-affinity Kd compared with cAMP binding” value in [11] (wild-type HCN2 C-terminus) was “threefold”. Moreover, in experiment [11] (wild-type HCN2 C-terminus), the “increase of the low-affinity Kd compared with cAMP binding” value is reported as approximately 3.4 fold.
